Active and inactive are the calls of the source.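 Rule for the calls, unless noted: active = viability at or below 30% in both replicate assays; inconclusive = viability at or below 30% in just one of the two assays; inactive = the rest.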
What was measured:
[1] = SK-BR-3 cell growth inhibitors, pilot screen, 24 h, human (AID 572;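 active = viability at or below 10% of carrier control in both of two separate runs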;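 note: compound exposure lasted between 18 and 24 h rather than exactly 24 h; 100% = carrier-treated control wells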); details: SK-BR-3 viability, CellTiter-Glo luminescence, at 10 µM, stronger effect = lower value
[2] = HUVEC growth inhibition – cell-based, human, primary screen (AID 575); details: HUVEC proliferation, CellTiter-Glo luminescence, 72 h; at 10 µM; stronger effect = lower value;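 note: 100% = median of untreated cell wells with 0.1% DMSO on each plate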
In short: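 Test system: primary human umbilical vein endothelial cells. Quantity: 1250 cells/well. Compound: single 10 µM dose, 0.1% DMSO, from 5x medium stock. Timing: 72 h treatment at 37 °C. Detection: ATP-based CellTiter-Glo luminescent read. Benchmarks: vehicle and MePR control wells. Format: 384-well plates coated with collagen.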

[3] = growth inhibitors of H69AR lung tumor, primary screen, human, duplicate replicates (AID 580;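 active = viability at or under a set limit in both replicates, limit being median viability minus 3 SD, cut at about 48% in these data, passing the limit was not always enough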;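 note: 100% = mean luminescence of untreated wells and 0% = no signal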); details: H69AR lung tumor cells viability, ATP luminescence, 72 h; at 10 µM; stronger effect = lower value
[4] = reversal of MRP1-mediated doxorubicin resistance, pilot screen, H69AR cells, doxorubicin co-treatment (AID 601;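 active = viability loss from added drug above about 55%, and viability with drug at most 40%, in both replicates, limit read from the data, passing the limit was not always enough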); details: CellTiter-Glo, 72 h, at 10 µM; for differential viability (reversal): stronger effect = higher value
[5] = 384-well plate pilot, post-Golgi transport modulator project, inhibition of yeast transport mutant growth (AID 636; in the data active = inhibition above about 31%); details: absorbance 615 nm, about 18 h, stronger effect = higher value
[6] = growth suppression of yeast trafficking mutant, preliminary HTS, modulators of trafficking downstream of Golgi apparatus project, 1536-format plate, OD 615 nm (AID 637; in the data active = inhibition above about 30%); details: yeast transport mutant growth, absorbance 615 nm, 18 h; stronger effect = higher value
[7] = H69AR cells + 2 uM doxorubicin, measured here: viability with 2 uM doxorubicin, stronger effect = lower value
[8] = H69AR cells, compound alone cytotoxicity

Structure (SMILES)	viability [1]	viability [2]	viability [3]	differential viability (reversal) ([4]; H69AR cells + 2 uM doxorubicin)	viability [4, 7] [%]	viability [4, 8] [%]	inhibition [5]	inhibition [6]
O=C(O)c1ccc(C2SCC(=O)N2Cc2ccccc2)cc1 (configuration not stated)	95% (inactive)	109% (inactive)	96.9% (inactive)	1.26% (inactive)	95.6	96.9	-1.07% (inactive)	0% (inactive)
Nc1ccc(S(=O)(=O)Nc2ccccn2)cc1	143% (inactive)	102% (inactive)	91.3% (inactive)	10.3% (inactive)	81	91.3	0.78% (inactive)	-1.17% (inactive)
COc1ccc(COC(=O)c2n[nH]c3ccccc23)cc1F	89% (inactive)	85.2% (inactive)	100% (inactive)	8.74% (inactive)	91.3	100	-9.45% (inactive)	3.82% (inactive)
O=C(CCn1cccc1)N1CCc2ccccc21	104% (inactive)	83% (inactive)	101% (inactive)	13.3% (inactive)	87.6	101	-2.08% (inactive)	2.13% (inactive)
Cn1cnnc1Sc1nc2c(c(=O)n(C)c(=O)n2C)n1Cc1ccccc1Cl	72% (inactive)	98.5% (inactive)	90.3% (inactive)	-2.15% (inactive)	92.4	90.3	-3.7% (inactive)	0.91% (inactive)
CCCn1c(=O)c2[nH]c(C3CCCC3)nc2n(CCC)c1=O	100% (inactive)	77.3% (inactive)	70.7% (inactive)	50.8% (inactive)	19.9	70.7	-1.3% (inactive)	-1% (inactive)
Cc1ccc(CS(=O)(=O)Cc2ccc(C(=O)NCc3ccccn3)o2)cc1	95% (inactive)	99.8% (inactive)	99.4% (inactive)	9% (inactive)	90.4	99.4	-1.87% (inactive)	-0.18% (inactive)
O=P(CCNCc1ccco1)(c1ccccc1)c1ccccc1	110% (inactive)	97.8% (inactive)	97.4% (inactive)	2.59% (inactive)	94.8	97.4	-5.6% (inactive)	-4.18% (inactive)
CC(N)C12CC3CC(C1)CC(C(C)N)(C3)C2 (configuration not stated)	87% (inactive)	110% (inactive)	101% (inactive)	11.4% (inactive)	89.4	101	-3.6% (inactive)	-4.18% (inactive)
CC1(C)CC(=O)C2=C(C1)NC(=O)CC2C(=O)NCc1ccc(F)cc1 (configuration not stated)	106% (inactive)	110% (inactive)	111% (inactive)	15.3% (inactive)	95.5	111	-4.05% (inactive)	1.64% (inactive)
CC1(C)CC(=O)C=C(NC2CCS(=O)(=O)C2)C1 (configuration not stated)	97% (inactive)	107% (inactive)	91.3% (inactive)	-0.825% (inactive)	92.2	91.3	0% (inactive)	6.89% (inactive)
NC(=O)C1CCN(c2nc(-c3ccccc3)nc3ccccc23)CC1	114% (inactive)	77.2% (inactive)	66.3% (inactive)	-2.88% (inactive)	69.2	66.3	-3.15% (inactive)	-4.03% (inactive)
CC1(C)C(c2cccs2)=[N+]([O-])C2(CCCCC/C2=N\O)N1O (configuration not stated)	99% (inactive)	101% (inactive)	110% (inactive)	18.4% (inactive)	91.8	110	-7.95% (inactive)	-1.27% (inactive)
O=C(COc1ccc(S(=O)(=O)NC2CCCCC2)cc1)NCc1ccccn1	65% (inactive)	102% (inactive)	85.6% (inactive)	-3% (inactive)	88.6	85.6	-7.26% (inactive)	2.18% (inactive)

From PubChem BioAssay
